Assay results: the EternaBench riboswitch data

Test system: MS2 coat protein
Assay: apparent Kd, MS2 coat protein; higher = weaker binding; RNA-MaP array; FMN 200 µM where present
Procedure, shortened: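 Stalled E. coli RNA polymerase transcribed each design on Illumina sequencing-chip clusters. The clusters were titrated with SNAP-549-labelled MS2 coat protein, starting at 0.7 or 1.5 nM and doubling up to 3 µM, first without ligand and then with constant ligand, in 100 mM Tris-HCl pH 7.5, 80 mM KCl, 4 mM MgCl2, BSA, DTT, yeast tRNA and Tween-20. Green signal was normalised to red-channel RNA signal and to the control-cluster median Fmax. The apparent Kd is the median of filtered binding-curve fits made for each cluster.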

[1] = designed as: OFF switch for flavin mononucleotide, no ligand
[2] = ligand present: flavin mononucleotide, designed as: OFF switch for flavin mononucleotide
[3] = designed as: ON switch for flavin mononucleotide, no ligand
[4] = ligand present: flavin mononucleotide, designed as: ON switch for flavin mononucleotide

| Sequence | apparent Kd [1] [nM] | apparent Kd [2] [nM] | apparent Kd [3] [nM] | apparent Kd [4] [nM] |
| --- | --- | --- | --- | --- |
| CCAUUCAGAGGAUAUGCGCAUAGAUAAGACUUUUUUUUUUAACAUGAGGAUCACCCAUGUAGAAGGCUGUAACC | 23.2 | 23.1 |  |  |
| CCAUUUACUGAGGAUAUUGCAUCACCCGACUGAUAAGAAGGCAGAACAUGAGGAUCACCCAUGUGGGUACUCAC | 73.7 | 105 |  |  |
| CCCAAACUUGGGUUUAAUGGUUCAUAGGAUAUGCUUGUACAUGAGGAUCACCCAUGUACUAUUGUGCAGAAGGGUGCAUGGCAA |  |  | 39.8 | 26.3 |
| CCCGGACAUGAGGAUCACCCAUGUUAGGAUAUCUAGAGGAUCUAAACCGAAUAGAUCCAGAGAAGGGAUGUGGG |  | 46.5 |  |  |
| CCCGGUCUGGAGGAUAUUAUAGAGCGUGCUUAAUAAGAAGGUCAGACAUGAGGAUCACCCAUGUUCUUACCCGG | 23.3 | 53.8 |  |  |
| CCCGUGUUAGGAUAUACGGCACACCCACCAGCGGGUGUAUAGUAGAAGGAACAUGAGGAUCACCCAUGUAUAAC | 34.9 | 51.4 |  |  |
| CCCUAGGUAGGAUAUACUUGGACUCGGCUGAUGUGCCUAAAACAUGAGGAUCACCCAUGUAGAAGGACUAAGGC | 12.6 | 11.6 |  |  |
| CCGAAUAAGCAGGAUAUCGUAUCGGAAACGAUACGAGAAGGGUUAACAUGAGGAUCACCCAUGUUCCUUAACGG | 20.3 | 24.8 |  |  |
| CCGAAUAUGCAGGAUAUCUUAUCGGAAACGAUAAGAGAAGGGUAAACAUGAGGAUCACCCAUGUUCCUUAACGG | 20.3 | 21 |  |  |
| CCGCAAAAGCAGGAUAUCGUAUCGGAUACGAUACGAGAAGGGUUUACAUGAGGAUCACCCAUGUUCCUUAGCGG | 31.5 | 36 |  |  |
| CCGCAAAUGCAGGAUAUCGUAUCGGAUACGAUACGAGAAGGGCGUACAUGAGGAUCACCCAUGUGUCCUAGCGG | 16.4 | 23.3 |  |  |
| CCGCCCUGAGGAUAUCCACCCUCAUACAUGAGGAUCACCCAUGUUCACCCUUGGGUUCCCGGAGAAGGCAGUUUUC | 306 | 521 |  |  |
| CCGCGCGCGCGAGGAUAUCUAUAUCCAACAUGAGGAUCACCCAUGUUGAGGAUCACCCAUGUAAAGGAGAAGGCGCGCGCGCGG |  |  | 44.8 | 15.8 |
| CCGGAAACGGGUAGCUGACAUGAGGAUCACCCAUGUGAAACACAGGAUAUGGAUCCUAAUUGGAUCCAGAAGGGUGUCAGCUAC |  |  | 247 | 37.2 |
| CCGGAAAGGGAGGAUAUAGGAGUCGAUAGACACCUAGAAGGCCUGACAUGAGGAUCACCCAUGUGUCCUACCGG | 15 | 25 |  |  |
| CCGGCUGCCGUGAGGAUAUGCCCGCGCGCCCGCGGGCAGAAGGCACAUGAGGAUCACCCAUGUCCUGCGGUCCC | 17.4 | 19.9 |  |  |
| CCGGCUGCUGUGAGGAUAUGCCUGUGGGUGCGUGGGUAGAAGGCACAUGAGGAUCACCCAUGUCCUGCGGGCCC | 123 | 81.8 |  |  |
| CCGGGACAUGAGGAUCACCCAUGUUUCGUUUGUAGUAAAGCACAGGAUAUGAUGAAACAGGUUUCUCAGAAGGGUGUUCCGAAA |  |  | 91 | 75.4 |
| CCGUUUUGAGGAUAUCCACCCUCAUACAUGAGGAUCACCCAUGUUCACCCUUGGGUUCCCGGAGAAGGCAGUUUUC | 1120 | 828 |  |  |
| CCUACGUGAGGAUAUGCAACUAACACGUUAGACAAAUAGUUGCAGAAGGCACAUGAGGAUCACCCAUGUGAACC | 29.8 | 34.9 |  |  |
| CCUAGUUGGUAAGGAUAUCCUACACUGUUCUGACCCGUGCAAGCUACAUGAGGAUCACCCAUGUGGGAGAAGGUGCGUCAACGU | 12.7 | 11.9 |  |  |

| Sequence | apparent Kd [1] [nM] | apparent Kd [2] [nM] | apparent Kd [3] [nM] | apparent Kd [4] [nM] |
| --- | --- | --- | --- | --- |
| CCUAUGUGAGGAUAUCACUGGUCUUCUUUUAUUUUUUACAGUGAGAAGGCACAUGAGGAUCACCCAUGUCGGUG | 107 | 36.4 |  |  |
| CCUCCACAUGAGGAUCACCCAUGUCAGGAUAUCGUGUGUUUUUUUUCGGUCUUUCGUGCGAGAAGGGACGUCUU | 30.5 | 33.8 |  |  |
| CCUCGACAUGAGGAUCACCCAUGUCAGGAUAUUGUGUCUCGGGUUUUUUACCGAAAGGCGAGAAGGGAUGUGUG | 16.1 | 21 |  |  |
| CCUGAGUCAGGAUAUUGUACCGGCCUGAAGCCAGACCGACCCAAGAAGGGACAUGAGGAUCACCCAUGUGAAAA | 23.1 | 24.7 |  |  |
| CCUGUGUGAGGAUAUGGUGUUGGCCAAAAGGAAUAGCUCCUCCAGAAGGCACAUGAGGAUCACCCAUGUCGUGG | 18 | 81.9 |  |  |
| CCUUAAAUUGUAAGGAUAUUAAAGCUGCUGAGUUAUAAGAAGGUACAUGAGGAUCACCCAUGUUCGGCAGGGUC | 17.8 | 18.4 |  |  |
| CGAAACUACGAGAAGGACAUGUGGUCCUUCAGUUACAUGAGGAUCACCCAUGUAGGAUAUCGUAGUUUCAGGAUCGUGAGAUCU | 38.7 | 9.81 |  |  |
| CGAAGCCCGUAGAAGGGUGACAUGAGGAUCACCCAUGUGCGAGCGGAGGGAGUCAGCGGCUCGCCACAGGAUAUACGGAGCUCG |  |  | 151 | 67.9 |
| CGAAGUAGCACAGGAUAUCAUACAUGAGGAUCACCCAUGUCAAGAAACAAAUGAGAAGGGUGCAGACGGUGUUGGAGCUGUUGC |  |  | 192 | 26.6 |
| CGACACCGGGAGAAGGCCAGACGCCGGCGCCCAAUACAACUGAGCUUAUGGAGGAUAUCCCGACAUGAGGAUCACCCAUGUAUC |  |  | 35.5 | 10.8 |
| CGAGCUGCCAGAGGAUAAUGGACAUGAGGAUCACCCAUGUGUCAGGAUAUGGGUUUCACAUGGACUCAGAAGGGACCAGCCCGA |  |  | 107 | 30.2 |
| CGAGUGUAAGGAUAUUCGGCACCAGAGAACGAUCUGGCGUAGAAGAAGGUACAUGAGGAUCACCCAUGUGGUUA | 158 | 41.7 |  |  |
| CGAGUUUUUGAGAAGGCAUAAUAUAUAAUACCACAUGUUUACAUGAGGAUCACCCAUGUUUCCUAUGAGGAUAUCAGAAUAUCG | 16.1 | 14.4 |  |  |
| CGAGUUUUUGAGAAGGCAUAUUAUAUUUAUAGUCAUGUUAACAUGAGGAUCACCCAUGUUCUCUAUGAGGAUAUCAGUUUAUCG | 7.68 | 7.87 |  |  |
| CGAUAACAUAGUUAUCCGUAGCGGACAUGAGGAUCACCCAUGUAGGAUAUGUUACUCAACGAGUAACAGAAGGACAUGAGUCUU | 18.1 | 114 |  |  |
| CGAUACAUGAGGGUCUCCCAUGACAUGAGGAUCACCCAUGUGCAGGAUAUACGUGUGAUGGUAUAGUAGAAGGGCACUCUAUGU | 29.2 | 36.9 |  |  |
| CGAUAUUAUGCAGGAUAUCUCCCUUGAAUGUGGAGAGAAGGGCAUAGGGAGACAUAAGCCUUAUUACAUGAGGAUCACCCAUGU | 10.3 | 9.31 |  |  |
| CGAUCGUUGCAGAAGGUUAAAAUUUUAUCUACAUGUUUAACAUGAGGAUCACCCAUGUUUAUGAUGAAGGAUAUGCAAGGGUCG | 6.76 | 6.18 |  |  |
| CGAUGACAAAGUCAUCGAUAACGAACAUGAGGAUCACCCAUGUAGGAUAUGCUACUCAAAGAGUAGCAGAAGGACAUGUGCCUU | 34.2 | 284 |  |  |
| CGAUGACACAGUCAUCCAAUACGAACAUGAGGAUCACCCAUGUAGGAUAUGCUACUCACAGAGUAGCAGAAGGACAUGUGCCUU | 41.4 | 182 |  |  |
| CGAUUUUUGAUCCGUUUUUUCUACAUGAGGAUCACCCAUGUGCAGGAUAUCGUGGUGUUUUACUACGAGAAGGGCAAUUUCACG | 84.8 | 198 |  |  |
